PostGolgi yeast – growth inhibition of a yeast mutant, post-Golgi transport screen | post-Golgi transport phenotypic cell assay | inhibition, % at 10 µM | 98,000 compounds, 0.9% hits | AID 739;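 also: yeast cells grown in 1536-well plates; yeast grown about 18 h at 30C before absorbance read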
E coli WT exp – blocks growth of wild type E. coli BW25113. growth inhibition, % at 100 µM. OD600 absorbance. AID 710. 98,000 compounds, 0.15% hits;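 active = growth inhibition above about 50% at one test dose, limit read from the data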;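 also: growth measured after 20 h incubation at 37 °C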
D1 mod – allosterically modulates the human D1 dopamine receptor; HEK293 D1, CRE-luciferase, dopamine EC30 potentiation; actives deviate in either direction; B-score at 10 µM; 58,000 compounds, 5.9% hits;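 active = luminescence count or its row- and column-corrected plate score outside the 99.7% band of the plate's sample wells, on either side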
Target sequence (P21728 whole entry, looked up): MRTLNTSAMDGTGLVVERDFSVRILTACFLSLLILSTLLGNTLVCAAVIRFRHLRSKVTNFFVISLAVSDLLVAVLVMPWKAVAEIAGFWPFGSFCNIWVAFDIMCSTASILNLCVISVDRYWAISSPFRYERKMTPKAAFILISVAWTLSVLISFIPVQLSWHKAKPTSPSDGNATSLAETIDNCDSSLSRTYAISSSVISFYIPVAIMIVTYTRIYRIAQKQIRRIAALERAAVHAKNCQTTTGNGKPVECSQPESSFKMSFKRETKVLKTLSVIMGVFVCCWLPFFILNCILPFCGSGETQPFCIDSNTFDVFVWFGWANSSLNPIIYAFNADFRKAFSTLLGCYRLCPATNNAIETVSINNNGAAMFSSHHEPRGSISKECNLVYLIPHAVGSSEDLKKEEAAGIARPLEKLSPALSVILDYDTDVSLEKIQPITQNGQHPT
hDAT+cocaine – human DAT dopamine uptake with cocaine, either direction. LLC-PK1 hDAT cells, [14C]-dopamine uptake with cocaine IC80; actives deviate in either direction. B-score at 10 µM. Q01959. 110,000 compounds, 1.3% hits;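 active = Z score or B-score, a plate-position-corrected score, falls beyond the plate's 99.7% confidence bounds, in either direction; inactive = both scores lie inside the 99.7% bounds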;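 also: scored against the spread of the other compound wells on the same plate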
tolC growth inh – blocks growth of E. coli BW25113 tolC mutant; OD615; growth inhibition, % at 10 µM (by protocol); 65,000 compounds, 2.2% hits;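 active = growth inhibition at or above a cutoff equal to the mean over every tested compound plus 3 SD, cut at about 60% in these data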;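 also: growth measured after 20 h incubation at 37 °C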
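Test system: tolC-deleted E. coli BW25113; medium: LB with kanamycin 50 µg/mL; compound: single-point testing at 10 µM; incubation: 20 h compound exposure of bacteria at 37 °C; signal: OD at 615 nm; evaluation: growth inhibition in percent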
PostGolgi ctrl – yeast control strain growth, post-Golgi counter-screen. 98,000 compounds, 5% hits. efflux-deficient yeast background strain, growth absorbance A615, 16 h. AID 738. inhibition, % at 10 µM
* hit, by the source's call; / = no result shown. Shown are actives, neighbours in structure and some others; about 9.3% of the full set was active somewhere. Rule as the data show it, unless noted: active = inhibition above about 30%; inactive = the rest.

SMILES | PostGolgi yeast | E coli WT exp | D1 mod | hDAT+cocaine | tolC growth inh | PostGolgi ctrl
Cc1noc(C)c1CSc1nc2ccccc2c(=O)n1-c1ccc(Cl)cc1 | -6 | -15 | / | -0.73 | / | 38*
Cc1ccc2c3c(c(SCC(=O)Nc4nonc4C)nc2c1)CCCC3 | -6 | -13 | 0.77 | 0.79 | -14 | -17
CCO[C@@H]1OC(C(N)=O)=C[C@H](c2ccc3c(c2)OCO3)[C@H]1CCCO | / | / | / | 0.037 | / | /
O=C1Nc2cccnc2Sc2ccccc21 | 5 | -6 | 0.79 | -0.26 | -10 | 7
CCOC(=O)N/N=C(/C)c1ccc([N+](=O)[O-])o1 | -3 | 51* | / | 1.2 | / | 2
Cc1ccc(S(=O)(=O)Cn2nnnc2C(c2ccc(F)cc2)N2CCC(C(N)=O)CC2)cc1 (configuration not stated) | -5 | 0 | -0.0019 | -0.72 | -6 | 2
O=C1c2ccccc2C(=O)c2c1oc(C(F)(F)F)c2C(=O)c1ccccc1 | 104* | -8 | / | -0.87 | / | 56*
COc1ccc(-c2nc3cc(NC(=O)Cc4ccc(OC)c(OC)c4)ccc3o2)cc1 | -6 | -7 | -3.9* | 0.98 | 22 | 2
Clc1cc(Br)ccc1OCCOCCOc1cccc2cccnc12 | 2 | -5 | / | 0.13 | / | 60*
COCCn1c(SCC(=O)c2ccc(F)cc2)nnc1C(C)C | -8 | 3 | 0.065 | -1.4 | -8 | -1
CCOC(=O)c1c(C)n(C)c2ccc(OC(=O)c3ccoc3)cc12 | 7 | -10 | 0.32 | 1.7 | -4 | 32*
CSCC[C@H](NC(=O)OC(C)(C)C)c1nnc(SCC(N)=O)o1 | 3 | -5 | -2.2* | -0.32 | -12 | 4
COc1ccccc1NC(=O)N(Cc1ccccc1)C1=NCC(C)S1 (configuration not stated) | 7 | 5 | -0.77 | -3.7* | 24 | 28
CCN1CCN(C(c2ccc(OC)cc2)C(O)C(=O)c2c[nH]c3ccccc23)CC1 (configuration not stated) | -3 | -3 | / | -0.61 | / | 15
COC(=O)c1cc(OC)c(OC)cc1NC(=O)c1cc(C)on1 | / | / | / | / | -10 | /
CCc1ccccc1OCc1nnc(N)s1 | 8 | 1 | / | -0.014 | 0 | 5
COc1cccc(-c2nc(N3CCN(c4ccccc4)CC3)c3ccccc3n2)c1O | 3 | -28 | / | 2.1 | / | 11
Cc1ccc(CONC(=O)/N=C/N(C)C)cc1 | 1 | -3 | / | -0.95 | / | 15
Cc1cc(C)cc(-n2c(C)cc(/C=N/NC(=O)CSc3ncccn3)c2C)c1 | 41* | 8 | / | 1.6 | / | 18
COc1ccc(OC)c(S(=O)(=O)NCc2cn3c(C)csc3n2)c1 | -8 | 4 | 0.029 | -0.031 | -5 | -4
O=C1c2ccccc2N(Cc2ccc(Cl)cc2)C2=NCCN12 | / | / | 11* | / | -15 | /
c1ccc(-n2nnnc2Oc2ccc(-c3nnco3)cc2)cc1 | 0 | -5 | 0.0054 | 0.034 | 2 | 42*
COc1ccc(C2=CC(=O)OC3(CCCC3)O2)cc1 | 5 | 4 | / | 0.23 | / | 14
Cc1ccccc1N(CC(=O)NCCSC1CCCCC1)S(=O)(=O)c1ccccc1 | 1 | -17 | / | 0.048 | / | 49*
c1cnc(N2CCN(c3nc4ccccc4n4cnnc34)CC2)nc1 | -6 | -2 | 3.5 | 0.12 | 9 | 7
SMILES | PostGolgi yeast | E coli WT exp | D1 mod | hDAT+cocaine | tolC growth inh | PostGolgi ctrl
O=C(NC1CC2CCCC(C1)N2S(=O)(=O)c1ccccc1)c1ccccc1 (configuration not stated) | -3 | -2 | / | 0.0021 | 12 | 17
N#CC1=C(N)NC(SCc2ccc(F)cc2)=C(C#N)C12CCCCC2 | 99* | 16 | -0.91 | 0.74 | 4 | 68*
CC(=O)OCC1=C(C(=O)O)N2C(=O)[C@@H](NC(=O)Cc3cccs3)[C@H]2SC1 | / | / | 0.76 | -0.32 | 100* | /
O=c1[nH]c(=O)n(CCOc2ccc(Cl)cc2)cc1Br | 4 | 5 | 0.72 | 0.014 | -14 | 13
Cc1ccccc1Nc1ncnc2c1cnn2-c1ccccc1 | -12 | 7 | -1.5 | 3.1* | 40 | 23
CC(C)NC(=O)c1onc(CSc2cccc(Cl)c2)c1C(=O)O | 2 | -11 | / | -0.31 | / | 3
COC(=O)c1cn[nH]c1NC(=S)Nc1ccc(Cl)c(Cl)c1 | -3 | -6 | / | -1.3 | / | 42*
Cc1nn(-c2ccccc2)c(C)c1C(=O)OCC(=O)NC(=O)NC1CCCC1 | -1 | 8 | / | 1.5 | / | 6
CCCCN(CCCC)C(=O)CSc1nnc2n(C)c(=O)c3c4c(sc3n12)CCCC4 | 4 | -4 | / | 0.099 | 4 | 34*
COc1cccc(C2C3=C(CCCC3=O)Nc3nc4ccccc4n32)c1OC (configuration not stated) | / | / | 1.4 | / | 25 | /
CCn1nc(Cc2cccc3ccccc23)c(C#N)c1N | / | / | / | 1.6 | / | /
COc1ccccc1N(C(=O)NCc1ccccc1)C1=NCC(C)S1 (configuration not stated) | -4 | -2 | -0.66 | -1.1 | 51 | 48*
COc1cccc(NS(=O)(=O)c2ccc3[nH]cc(C(=O)NCCC(C)C)c(=O)c3c2)c1 | 9 | 2 | 1.9 | 2.9 | 31 | 41*
CCN(CC)c1nc2cc(OC)ccc2cc1C#N | 39* | 4 | -0.7 | / | 34 | -3
Cc1cc(Nc2ccc(Br)cc2F)n2nc(C)nc2n1 | 1 | 5 | / | -0.51 | 3 | -5
Clc1ccc(OCc2nn3c(C4CCCCC4)nnc3s2)c(Cl)c1 | 1 | -7 | 1.4 | 0.024 | 15 | 39*
CC(C)c1ccc2oc(=O)cc(CN3CCN(c4ccc(F)cc4)CC3)c2c1 | 5 | -15 | 0.059 | -0.072 | 37 | 33*
CCOC(=O)c1cc(-c2ccc(OC)cc2F)nc2c1c(C)nn2CCC#N | -3 | -22 | / | -1 | / | 45*
CCC(C)NC(=O)c1ccccc1NC(=O)CN1C(=O)c2ccccc2S1(=O)=O (configuration not stated) | -4 | -4 | -0.95 | 0.46 | -2 | 3
Cc1cc(C)c2c(=O)n(CC(=O)N3CCC(Cc4ccccc4)CC3)sc2n1 | -1 | 5 | 0.061 | / | -6 | 45*
O=S(=O)(c1cc(Cl)ccc1Br)N1CCCCC1 | -4 | 2 | -0.47 | -0.64 | 17 | 12
CCc1cc(=O)oc2cc(OCC(=O)O)c(Cl)cc12 | -4 | -3 | 0.38 | -0.076 | -8 | 4
CC(C)NC(=O)CSc1nnc(-c2ccc(S(=O)(=O)N3CCCC3)cc2)n1CC1CCCO1 (configuration not stated) | 2 | -2 | / | -0.53 | -11 | 10
Cc1cccc2cc(CN(Cc3ccccc3)C(=O)c3cccc(F)c3)c(Cl)nc12 | -4 | -17 | / | 1.6 | / | 21
COc1cccc(N2CCN(CC(=O)Nc3nc4c(s3)CC(C)CC4)CC2)c1 (configuration not stated) | 2 | -9 | -0.58 | 0.27 | 95* | 22
Cc1cc(C)cc(NC(=S)NCCN2CCOCC2)c1 | / | / | / | -0.0092 | / | /
COc1ccc2cc(C#N)c(NC(C)C)nc2c1 | 22 | 1 | 5.4 | -0.51 | 6 | -2

High-throughput results from PubChem BioAssay.
